In ChEMBL document CHEMBL1275311, “Synthesis and vasodilation activity of some novel bis(3-pyridinecarbonitrile) derivatives” (Eur J Med Chem, 2010) one finds IC50 data, which are given here for twelve molecules.

For orientation: IC50 means the point on the concentration scale where inhibition reaches its midpoint.

For this test, the system named is Thoracic aorta. The test is described as follows: Vasodilatory activity in Wistar rat thoracic aorta assessed as reduction of norepinephrine hydrochloride-induced vasoconstriction. The class given is functional, tissue-based. The gist of the method:
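Isolated rat aorta preparation with contractile response recorded. Compounds were dissolved in DMSO, with vehicle-only controls run at the same DMSO concentrations. Relaxation was plotted against compound concentration (mM) to give concentration–response curves, and IC50 was calculated by the best-fit line technique.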

As to `COc1nc(-c2ccc(Cl)cc2)cc(-c2ccccc2OCCOc2ccccc2-c2cc(-c3ccc(Cl)cc3)nc(OC)c2C#N)c1C#N`, the IC50 came to 665 µM.
With `CCOc1nc(-c2cccs2)cc(-c2ccccc2OCCOc2ccccc2-c2cc(-c3cccs3)nc(OCC)c2C#N)c1C#N`, the 50% inhibitory concentration (IC50) was 865 µM.
In the case of `CCOc1nc(-c2ccc(F)cc2)cc(-c2ccccc2OCCOc2ccccc2-c2cc(-c3ccc(F)cc3)nc(OCC)c2C#N)c1C#N` it was 470 µM; in that of `COc1nc(-c2ccc(F)cc2)cc(-c2ccccc2OCCOc2ccccc2-c2cc(-c3ccc(F)cc3)nc(OC)c2C#N)c1C#N`, 517 µM.
With `COc1ccc(-c2cc(-c3ccccc3OCCOc3ccccc3-c3cc(-c4ccc(OC)cc4)nc(OC)c3C#N)c(C#N)c(OC)n2)cc1`, the IC50 stood at 890 µM.
`CCOc1nc(-c2ccccc2)cc(-c2ccccc2OCCOc2ccccc2-c2cc(-c3ccccc3)nc(OCC)c2C#N)c1C#N`: the 50% inhibitory concentration (IC50) amounted to 862 µM.
In the case of `COc1nc(-c2cccs2)cc(-c2ccccc2OCCOc2ccccc2-c2cc(-c3cccs3)nc(OC)c2C#N)c1C#N`, the IC50 was 1270 µM.
In the case of `COc1nc(-c2ccccc2)cc(-c2ccccc2OCCOc2ccccc2-c2cc(-c3ccccc3)nc(OC)c2C#N)c1C#N` it was 1050 µM; in that of `CCOc1nc(-c2ccc(Cl)cc2)cc(-c2ccccc2OCCOc2ccccc2-c2cc(-c3ccc(Cl)cc3)nc(OCC)c2C#N)c1C#N`, 622 µM.
Regarding `CCOc1nc(-c2ccc(O)cc2)cc(-c2ccccc2OCCOc2ccccc2-c2cc(-c3ccc(O)cc3)nc(OCC)c2C#N)c1C#N`, the IC50 came to 970 µM.
In the case of `COc1nc(-c2ccc(C)cc2)cc(-c2ccccc2OCCOc2ccccc2-c2cc(-c3ccc(C)cc3)nc(OC)c2C#N)c1C#N` it was 795 µM; in that of `CCOc1nc(-c2ccc(OC)cc2)cc(-c2ccccc2OCCOc2ccccc2-c2cc(-c3ccc(OC)cc3)nc(OCC)c2C#N)c1C#N`, 696 µM.
